# Screens (PubChem BioAssay)
# PLAP activator: PLAP enzyme activators, biochemical, luminescence, HTS; Alkaline phosphatase, placental type (Homo sapiens), P05187; purified PLAP enzyme, luminescent substrate read-out; stronger effect = higher value; activation fold at 20 µM; 96,000 tested, 1.2% active; AID 696, 2007; in the data active = activation fold above about 2
# HePTP inhibitor: inhibitors of human HePTP phosphatase, primary screen, biochemical, absorbance, leukemia target | recombinant HePTP phosphatase activity, OD absorbance | AID 521, 2006 | inhibition, % at 20 µM | 110,000 tested, 0.64% active | Tyrosine-protein phosphatase non-receptor type 7 (Homo sapiens), P35236; in the data active = inhibition above about 50%
# Target sequence (P35236 whole entry, looked up): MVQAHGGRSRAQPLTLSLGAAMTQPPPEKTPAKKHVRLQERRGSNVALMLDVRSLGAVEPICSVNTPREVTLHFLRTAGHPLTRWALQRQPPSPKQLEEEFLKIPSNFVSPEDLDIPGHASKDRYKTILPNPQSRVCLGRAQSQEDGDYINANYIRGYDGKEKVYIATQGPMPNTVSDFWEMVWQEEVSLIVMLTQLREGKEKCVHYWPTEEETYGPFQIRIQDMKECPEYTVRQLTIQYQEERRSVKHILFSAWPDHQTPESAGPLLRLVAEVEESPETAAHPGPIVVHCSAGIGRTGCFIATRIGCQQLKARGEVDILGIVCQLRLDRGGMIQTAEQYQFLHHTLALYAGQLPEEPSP
# PostGolgi ctrl: growth inhibition of yeast control strain, primary screen, counter-screen for post-Golgi transport modulator project; efflux-deficient yeast background strain, growth absorbance A615, 16 h; inhibition, % at 10 µM; 98,000 tested, 5% active
# PostGolgi yeast: phenotypic screen on post-Golgi transport, primary screen | post-Golgi transport phenotypic cell assay | inhibition, % at 10 µM | 98,000 tested, 0.9% active;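 also: yeast cells grown in 1536-well plates; yeast grown about 18 h at 30C before absorbance read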
# tolC growth inh: growth inhibitors of E. coli tolC mutant, primary screen, strain BW25113 ΔtolC::kan, 384-well | growth inhibition, % at 10 µM (by protocol) | OD615 | AID 573, 2007 | 65,000 tested, 2.2% active;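 active = growth inhibition at or above a cutoff equal to the mean over every tested compound plus 3 SD, cut at about 60% in these data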;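 also: growth measured after 20 h incubation at 37 °C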
#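 Assay system: tolC-deleted E. coli BW25113. Medium: kanamycin-containing LB broth (50 µg/mL). Dosing: 10 µM final, single dose. Timing: bacterial growth with compound for 20 h at 37 °C. Detection: A615 absorbance measurement. Read-out basis: growth inhibition in percent.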
# E coli WT exp: growth inhibitors of wild-type E. coli, primary screen, strain BW25113, expanded library, OD600; 98,000 tested, 0.15% active; OD600 absorbance; AID 710, 2007; growth inhibition, % at 100 µM;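 active = growth inhibition above about 50% at one test dose, limit read from the data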;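 also: growth measured after 20 h incubation at 37 °C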
# A number is an active result; . = inactive; / = not tested or not shown. A selection: hits, their analogues and other compounds. The true share with any hit is near 5.4%. Rule as the data show it, unless noted: active = inhibition above about 30%; inactive = the rest.
SMILES,PLAP activator,HePTP inhibitor,PostGolgi ctrl,PostGolgi yeast,tolC growth inh,E coli WT exp
Cc1cc(OCc2ccc(F)cc2)nc(-c2ccccc2O)n1,.,.,.,.,.,.
CCOC(=O)c1csc(Nc2nc3ccc(F)cc3s2)n1,.,.,.,.,88,.
CC(=O)c1ccc(-n2c(-c3cc(-c4ccco4)[nH]n3)n[nH]c2=S)cc1,2.6,/,.,.,/,.
CCOC(=O)N1CCN(c2ccc(S(=O)(=O)N(Cc3ccccc3)Cc3ccccc3)cn2)CC1,.,/,.,34.2,.,.
CCN(CC)C(=O)CN(C)S(=O)(=O)c1cccc2nsnc12,.,.,.,.,.,.
CCOc1cc(/C=N/n2cnnc2)cc(Br)c1OCCOc1ccc(C(C)CC)cc1 (stereo not given),/,.,/,/,/,/
Cc1cc(/C=C2\C(=O)NC(=S)N(c3ccccc3)C2=O)c(C)n1-c1ccc([N+](=O)[O-])cc1,/,.,/,/,/,/
COc1ccc(Cn2cnc3c([N+](=O)[O-])c(C)c(C)cc32)cc1,.,/,.,.,/,.
CCc1nn2c(N3CCOCC3)cc(C)nc2c1-c1ccc(F)cc1,.,.,44.6,.,.,.
CCNC(=S)N1CCC(c2nc3ccccc3s2)CC1,.,/,44,.,/,.
Cc1onc(-c2c(F)cccc2Cl)c1C(=O)N(C)C1CCS(=O)(=O)C1 (stereo not given),/,.,/,/,/,/
O=C(O)c1cc(NC(=O)c2cccc(Br)c2)cc(C(=O)O)c1,/,.,/,/,/,/
CCCOc1ccc(C(=O)N2CCN(c3ccc(NC(=O)CC)cc3Cl)CC2)cc1,.,.,.,.,63,.
N#CC1=C(N)NC(SCc2ccc(F)cc2)=C(C#N)C12CCCCC2,.,.,68,99,.,.
O=C1c2ccccc2C(Nc2ccc(F)c(Cl)c2)N1c1ccccn1 (stereo not given),.,.,.,.,.,.
CC(=O)C1=C(C)NC(=S)NC1c1ccc(C)cc1 (stereo not given),/,.,/,/,/,/
Cc1ccccc1NC1CC(C)N(C(=O)c2ccccc2)c2c(C)cccc21 (stereo not given),/,103,/,/,/,/
COc1ccccc1-n1nnnc1SCC(=O)NC1CCCC1,.,.,41.6,.,.,.
CC(=O)Oc1ccc2c(C)cc(=O)oc2c1,.,/,.,.,/,.
CCCCCC(=O)N/N=C/c1cccs1,.,/,.,.,/,.
Cc1ccc(NCc2nnc(SCc3ccc(C#N)cc3)n2Cc2ccco2)c(C)c1,.,.,40,49,61,.
CC(=O)c1c(C(C)=O)c(C)n(NC(=O)c2ccccc2Cl)c1C,.,/,.,.,/,.
CCOC(=O)CN(CP(=O)(OCC)OCC)CP(=O)(OCC)OCC,/,.,/,/,/,/
COCCN(Cc1cc2cc(C)cc(C)c2nc1Cl)C(=O)Nc1ccccc1,.,/,35,.,/,.
Cc1ccc(OCC(=O)Nc2ccc3c(c2)OCO3)c(Br)c1,/,.,/,/,/,/
SMILES,PLAP activator,HePTP inhibitor,PostGolgi ctrl,PostGolgi yeast,tolC growth inh,E coli WT exp
O=C(/C=C/c1ccc(OCc2ccccc2)cc1)c1ccc(Cl)cc1,/,.,/,/,/,/
Cc1ccc(S(=O)(=O)Oc2ccc(Br)cc2/C=C2\SC(N)=NC2=O)cc1,/,.,/,/,/,/
CCN(CCCNC(=O)COc1cc(=O)n(CC)c2ccccc12)Cc1ccccc1,.,.,38.0,.,.,.
O=C(Nc1ccccc1O)c1ccccc1O,.,.,.,.,.,63
CC(C)CNc1nc(Oc2ccc(=O)n(C)n2)nc(N2CCOCC2)n1,.,.,.,32,.,.
O=C(COc1ccc(Br)cc1)Nc1cccc(I)c1,/,.,/,/,/,/
c1ccc(-c2n[nH]c(-c3ccccn3)n2)cc1,2.2,/,.,.,/,.
Cc1cc(N2CCN(c3ccccc3)CC2)nc(-c2ccccc2O)n1,.,.,77,82,/,.
CN1CC(=O)NC1=NC(=O)C12CC3CC(CC(C3)C1)C2,2.6,.,.,.,.,.
CCOC(=O)c1c(C)n(-c2ccc(OC)cc2)c2ccc(O)cc12,/,.,/,/,/,/
O=C(COc1ccc(Br)cc1)Nc1ccc2oc(-c3ccccc3F)nc2c1,/,.,/,/,/,/
CCOc1ccc(-c2nc(N)ncc2-c2ccccc2)c(O)c1,.,.,49.8,.,.,.
COc1cc(Br)cc(/C=N/NC(=O)COc2cccc(Cl)c2)c1O,/,98.9,/,/,/,/
O=[N+]([O-])c1ccc(Sc2nc3ccccc3o2)c([N+](=O)[O-])c1,.,/,91,.,/,.
COC(=O)c1ccccc1NC(=O)c1ccc(COc2ccccc2)o1,.,.,35.6,.,.,.
Cc1cc(C(=O)CSc2nc3ccccc3o2)c(C)n1C1CC1,.,.,.,.,76.5,.
CC1(C)CC(=O)C2=C(C1)Oc1ncn(CCO)c(=N)c1C2c1ccccc1 (stereo not given),.,.,31,.,.,.
O=C(CSc1nnc(-c2ccco2)n1Cc1ccco1)NCc1ccccc1,.,/,.,.,/,.
COC(=O)CN1C(=O)C(=Cc2ccncc2)SC1=S,/,.,/,/,/,/
CCCCn1c(=O)c(Cc2ccccc2)c(O)c2ccccc21,.,.,.,.,.,.
O=C(c1cccs1)N1CCCCCC1,/,.,/,/,/,/
COc1ccc(C2C(C#N)=C(N)N3C(=C2C#N)Sc2ccccc23)cc1 (stereo not given),.,.,30,.,.,.
Cc1ccc(SC/C(O)=C(\C#N)c2nc3ccccc3s2)cc1,.,.,.,.,83,.
CCOc1ccc(C(=O)/C=C/c2cn(CN3CCN(C)CC3)c3ccccc23)cc1,.,/,32,.,/,.
Cc1cc(C)c2c(-n3cccc3)c(C(=O)NNS(=O)(=O)c3ccc(Br)cc3)sc2n1,.,/,.,.,/,.
SMILES,PLAP activator,HePTP inhibitor,PostGolgi ctrl,PostGolgi yeast,tolC growth inh,E coli WT exp
O=C(O)c1ccc(-n2c(-c3cc(-c4ccco4)[nH]n3)n[nH]c2=S)cc1,.,/,.,.,/,.
C=CCSc1n[nH]c(-c2ccc(OCCC)cc2)n1,.,.,.,.,.,.
COC(=O)c1sccc1-c1ccc(C(=O)Nc2cccc(Cl)c2)o1,.,/,45.7,.,/,.
Cc1nn(-c2ccccc2)c(C)c1Sc1ccc(Cl)cc1,/,103.6,/,/,/,/
CCOC(=O)C1=C(CSc2n[nH]c(N)n2)NC(=O)NC1C (stereo not given),2.4,.,.,.,.,.
O=C(Nc1ccccc1Oc1ccccc1)c1cc2cc([N+](=O)[O-])ccc2oc1=O,/,.,/,/,/,/
COc1ccc(CCNc2ncnc3c2oc2ccccc23)cc1OC,.,.,.,.,.,.
COc1cc(CNC2CCCC2)cc(Cl)c1OCc1ccccc1F,2,/,.,.,/,.
CCn1c(=O)cc(SCC(=O)NCCN2CCN(Cc3ccccc3)CC2)c2ccccc21,.,.,34,.,.,.
